The values below come from PubChem BioAssay.

Calls of active or inactive are those of the source.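 The calls were made as follows, unless noted: active = viability at or below 10% of carrier control in both of two separate runs; inconclusive = viability at or below 10% in only one of the two runs; inactive = the rest.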

One assay can be described thus: reduced viability of SK-BR-3 breast cancer cells – cell-based, 24 h, human, pilot screen (AID 572).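 Also: compound exposure lasted between 18 and 24 h rather than exactly 24 h; 100% = carrier-treated control wells.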 The settings on record: SK-BR-3 viability, CellTiter-Glo luminescence, at 10 µM, active compounds read low.
Consider `CCOC(=O)c1nnc2cc(-c3ccc(Br)cc3)nn2c1C`, for which the viability is 76.5% (inactive).

Regarding `COc1cccc(C(=O)Nc2c(C(N)=O)oc3ccccc23)c1`, the viability was 86.5% (inactive).

Turning to `CCn1c(CNc2ccc(OC)cc2)nnc1SCC(=O)c1ccc(OC)cc1`, the viability was 110% (inactive).

Turning to `COc1ccc(Br)cc1C1N2CC3(C)CN1CC(C)(C2)C3=O` (stereo not drawn), the viability is 114% (inactive).

As for `CCOC(=O)c1sc(NC(=O)CSc2n[nH]c(-c3ccccc3)n2)c(C#N)c1C`, the viability was 122% (inactive).

For the compound `CCOC(=O)N1CCN(CCC(=O)c2ccc(Cl)cc2)CC1`, the viability is 106% (inactive).

Take `CCOC(=O)c1c(C)oc2c1c(C(c1ccncc1)N1CCOCC1)c(O)c1ccccc12` (stereo not drawn): the viability is 104% (inactive).

For the compound `Cc1c(NC(=O)c2ccc(=O)oc2)c(=O)n(-c2ccccc2)n1C`, the viability was 96.5% (inactive).

Turning to `CCOc1ccccc1-n1nnnc1SCC(=O)Nc1cc2oc3ccccc3c2cc1OC`, the viability is 68.5% (inactive).

Take `CC1=C(C(=O)OC2CCCCC2)C(c2ccc(C)o2)C2=C(CC(C)(C)CC2=O)N1` (stereo not drawn): the viability is 77.5% (inactive).

Consider `Cc1nc2ccccc2c(=O)n1NC(=O)c1c(O)c2c(n(CC(C)C)c1=O)CCCC2`, for which the viability is 88.5% (inactive).

`COc1ccc(C2=NOC(C(=O)Nc3cc(Br)ccc3O)C2)cc1OC` (stereo not drawn): the viability was 108% (inactive).

For the compound `Cc1ccc(NC(=O)c2oc3ccc(S(=O)(=O)N4CCOCC4)cc3c2C)cc1C`, the viability was 91% (inactive).

Turning to `Cc1nn(-c2nc3ccccc3s2)c(C)c1Oc1ccccc1O`, the viability is 102% (inactive).

As for `Cc1ccc(S(=O)(=O)c2cc3c(=O)n4ccccc4nc3n(CC3CCCO3)c2=N)cc1C` (stereo not drawn), the viability is 83% (inactive).

On to `Cc1ccc(C)c(S(=O)(=O)C(C#N)c2nc3ccccc3nc2N2CC(C)OC(C)C2)c1` (stereo not drawn), for which the viability is 91% (inactive).

As to `COC(=O)c1ccccc1S(=O)(=O)N(Cc1cc2cc3c(cc2[nH]c1=O)OCO3)C1CCCCC1`, the viability was 83% (inactive).

For `CC(C)C(=O)Nc1ccc(C(=O)NCc2cccnc2)cc1`, the viability is 107% (inactive).

Take `C=C(c1ccc(O)cc1)c1ccc(O)cc1`: the viability is 105% (inactive).

`Cc1ccc2c(c1)c1c(n2CC(O)Cn2c(C)nc3ccccc32)/C(=N\O)CCC1` (stereo not drawn): the viability is 108% (inactive).

With `C=CCn1c(COc2ccc(Cl)cc2)nnc1SCC(=O)N1CC(=O)Nc2ccccc21`, the viability is 92% (inactive).

Regarding `CCC(Sc1nc2n[nH]c(C)c2c(=N)n1-c1cc(Cl)ccc1C)C(=O)N1CCOCC1` (stereo not drawn), the viability is 92.5% (inactive).

In the case of `CCOC(=O)c1ccc(N2C(=O)CC(Sc3nnc(C)s3)C2=O)cc1` (stereo not drawn), the viability is 103% (inactive).

Take `N#CC1=C(N)n2c(s/c(=C\c3ccco3)c2=O)=C(C#N)C1c1ccco1` (stereo not drawn): the viability is 100% (inactive).

Consider `COc1ccc(N2CCN(Cc3cc(=O)oc4cc(C)c(Cl)c(C)c34)CC2)cc1`, for which the viability was 93.5% (inactive).

Turning to `Cc1ccc(S(=O)(=O)N2CCOCC2)cc1C(=O)Nc1ccc(-c2cn3ccsc3n2)cc1`, the viability is 80% (inactive).

As for `CCCCCCc1ccc(-c2ncc(N)cn2)cc1`, the viability is 97% (inactive).

For the compound `COc1cc(-c2noc(-c3ccccc3C(=O)NCc3ccco3)n2)cc(OC)c1OC`, the viability was 79% (inactive).

Consider `Cc1ccc2nc(NC(=O)C3CCN(S(=O)(=O)c4cccc5nsnc45)CC3)sc2c1`, for which the viability was 85.5% (inactive).

For `CCOC(=O)c1sc(Nc2nc3c(OC)cccc3s2)nc1C`, the viability is 81.5% (inactive).

As for `CC(=O)c1ccccc1Oc1nc(CN2CCOCC2)nc2scc(-c3cccs3)c12`, the viability is 87.5% (inactive).

`CCn1c2ccccc2c2cc(NC(=O)Cc3ccc(S(=O)(=O)N4CCOCC4)s3)ccc21`: the viability was 83% (inactive).

Turning to `Cc1[nH]nc(N=CC2=C(O)CC(C)(C)CC2=O)c1-c1ccc(Cl)cc1`, the viability was 94.5% (inactive).

Consider `N#CC(C(=O)C1CCCCC1)c1nc2ccccc2[nH]1` (stereo not drawn), for which the viability is 91.5% (inactive).

`O=C(CSc1nnc2scc(-c3ccccc3)n12)Nc1nsc(-c2ccccc2)n1`: the viability was 82.5% (inactive).

`CC(C)(C)n1nnnc1C(c1ccccc1)N1CCc2ccccc2C1` (stereo not drawn): the viability is 107% (inactive).

With `CCc1cc2c(=O)c(-c3nc4ccccc4[nH]3)coc2cc1OC(=O)N1CCOCC1`, the viability was 100% (inactive).

For the compound `O=C(Nc1sc2c(c1C(=O)NCc1ccco1)CCCC2)c1ccc2c(c1)OCO2`, the viability is 89.5% (inactive).

Take `Cc1cccc(N2CCN(C(=O)c3ccc(NS(=O)(=O)c4c(C)noc4C)cc3)CC2)c1C`: the viability was 98% (inactive).

A further assay in a line: HUVEC growth inhibition – cell-based, human, primary screen (AID 575;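 active = viability at or below 30% in both replicate assays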;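 also: 100% = median of untreated cell wells with 0.1% DMSO on each plate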). The settings on record: HUVEC proliferation, CellTiter-Glo luminescence, 72 h; at 10 µM; active compounds read low. Summed up:
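Assay system: Primary human umbilical vein endothelial cells | Quantity: 1250 cells per well | Medium: Supplemented EBM, 2% fetal bovine serum | Detection: CellTiter-Glo luminescence measuring cellular ATP | Read-out: % viability vs DMSO wells | Plate: Collagen-coated 384-well format | Times: 72 h exposure, 37 °C, 5% CO2, 30 min RT equilibration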
For `CCOC(=O)c1nnc2cc(-c3ccc(Br)cc3)nn2c1C`, the viability is 70.3% (inactive).

Regarding `COc1cccc(C(=O)Nc2c(C(N)=O)oc3ccccc23)c1`, the viability is 65.9% (inactive).

Consider `CCn1c(CNc2ccc(OC)cc2)nnc1SCC(=O)c1ccc(OC)cc1`, for which the viability is 68.8% (inactive).

In the case of `COc1ccc(Br)cc1C1N2CC3(C)CN1CC(C)(C2)C3=O` (stereo not drawn), the viability was 97.1% (inactive).

With `CCOC(=O)c1sc(NC(=O)CSc2n[nH]c(-c3ccccc3)n2)c(C#N)c1C`, the viability was 48.2% (inactive).

Regarding `CCOC(=O)N1CCN(CCC(=O)c2ccc(Cl)cc2)CC1`, the viability was 86.4% (inactive).

For `CCOC(=O)c1c(C)oc2c1c(C(c1ccncc1)N1CCOCC1)c(O)c1ccccc12` (stereo not drawn), the viability was 9.39% (active).

For `Cc1c(NC(=O)c2ccc(=O)oc2)c(=O)n(-c2ccccc2)n1C`, the viability is 90.9% (inactive).

Turning to `CCOc1ccccc1-n1nnnc1SCC(=O)Nc1cc2oc3ccccc3c2cc1OC`, the viability is 63.6% (inactive).

As for `CC1=C(C(=O)OC2CCCCC2)C(c2ccc(C)o2)C2=C(CC(C)(C)CC2=O)N1` (stereo not drawn), the viability was 50.5% (inactive).

With `Cc1nc2ccccc2c(=O)n1NC(=O)c1c(O)c2c(n(CC(C)C)c1=O)CCCC2`, the viability was 92% (inactive).

As to `COc1ccc(C2=NOC(C(=O)Nc3cc(Br)ccc3O)C2)cc1OC` (stereo not drawn), the viability was 56.4% (inactive).

Regarding `Cc1ccc(NC(=O)c2oc3ccc(S(=O)(=O)N4CCOCC4)cc3c2C)cc1C`, the viability was 51.6% (inactive).

For `Cc1nn(-c2nc3ccccc3s2)c(C)c1Oc1ccccc1O`, the viability is 20.3% (active).

With `Cc1ccc(S(=O)(=O)c2cc3c(=O)n4ccccc4nc3n(CC3CCCO3)c2=N)cc1C` (stereo not drawn), the viability was 69.9% (inactive).

In the case of `Cc1ccc(C)c(S(=O)(=O)C(C#N)c2nc3ccccc3nc2N2CC(C)OC(C)C2)c1` (stereo not drawn), the viability is 52.2% (inactive).

In the case of `COC(=O)c1ccccc1S(=O)(=O)N(Cc1cc2cc3c(cc2[nH]c1=O)OCO3)C1CCCCC1`, the viability is 82.6% (inactive).

In the case of `CC(C)C(=O)Nc1ccc(C(=O)NCc2cccnc2)cc1`, the viability is 118% (inactive).

Consider `C=C(c1ccc(O)cc1)c1ccc(O)cc1`, for which the viability is 70.8% (inactive).

As to `Cc1ccc2c(c1)c1c(n2CC(O)Cn2c(C)nc3ccccc32)/C(=N\O)CCC1` (stereo not drawn), the viability was 1.52% (active).

As to `C=CCn1c(COc2ccc(Cl)cc2)nnc1SCC(=O)N1CC(=O)Nc2ccccc21`, the viability was 65.5% (inactive).

Regarding `CCC(Sc1nc2n[nH]c(C)c2c(=N)n1-c1cc(Cl)ccc1C)C(=O)N1CCOCC1` (stereo not drawn), the viability was 71.2% (inactive).

In the case of `CCOC(=O)c1ccc(N2C(=O)CC(Sc3nnc(C)s3)C2=O)cc1` (stereo not drawn), the viability was 102% (inactive).

As for `N#CC1=C(N)n2c(s/c(=C\c3ccco3)c2=O)=C(C#N)C1c1ccco1` (stereo not drawn), the viability is 78.6% (inactive).

Regarding `COc1ccc(N2CCN(Cc3cc(=O)oc4cc(C)c(Cl)c(C)c34)CC2)cc1`, the viability is 84.1% (inactive).

With `Cc1ccc(S(=O)(=O)N2CCOCC2)cc1C(=O)Nc1ccc(-c2cn3ccsc3n2)cc1`, the viability was 58.7% (inactive).

Turning to `CCCCCCc1ccc(-c2ncc(N)cn2)cc1`, the viability was 7.73% (active).

On to `COc1cc(-c2noc(-c3ccccc3C(=O)NCc3ccco3)n2)cc(OC)c1OC`, for which the viability was 55.6% (inactive).

Turning to `Cc1ccc2nc(NC(=O)C3CCN(S(=O)(=O)c4cccc5nsnc45)CC3)sc2c1`, the viability was 42.8% (inactive).

Take `CCOC(=O)c1sc(Nc2nc3c(OC)cccc3s2)nc1C`: the viability is 63.3% (inactive).

For the compound `CC(=O)c1ccccc1Oc1nc(CN2CCOCC2)nc2scc(-c3cccs3)c12`, the viability is 73.3% (inactive).

In the case of `CCn1c2ccccc2c2cc(NC(=O)Cc3ccc(S(=O)(=O)N4CCOCC4)s3)ccc21`, the viability is 9.02% (active).

Turning to `Cc1[nH]nc(N=CC2=C(O)CC(C)(C)CC2=O)c1-c1ccc(Cl)cc1`, the viability was 79.4% (inactive).

Take `N#CC(C(=O)C1CCCCC1)c1nc2ccccc2[nH]1` (stereo not drawn): the viability is 82% (inactive).

Regarding `O=C(CSc1nnc2scc(-c3ccccc3)n12)Nc1nsc(-c2ccccc2)n1`, the viability was 70.3% (inactive).

In the case of `CC(C)(C)n1nnnc1C(c1ccccc1)N1CCc2ccccc2C1` (stereo not drawn), the viability is 42% (inactive).

On to `CCc1cc2c(=O)c(-c3nc4ccccc4[nH]3)coc2cc1OC(=O)N1CCOCC1`, for which the viability is 64.8% (inactive).

For the compound `O=C(Nc1sc2c(c1C(=O)NCc1ccco1)CCCC2)c1ccc2c(c1)OCO2`, the viability is 78.7% (inactive).

As for `Cc1cccc(N2CCN(C(=O)c3ccc(NS(=O)(=O)c4c(C)noc4C)cc3)CC2)c1C`, the viability was 68.2% (inactive).
